Screening results (PubChem)
RGS4 inh = RGS4 inhibitors, primary screen, cell-based, HEK293 M3R inducible RGS4, calcium flux. Regulator of G-protein signaling 4 (Homo sapiens), P49798. Fluo-4 calcium flux; stronger effect = higher value; triggered by carbachol at its EC20. B-score at 10 µM. 310,000 tested, 0.45% active. AID 463165, 2010;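 active = B-score, a plate-corrected calcium signal, over three deviations above library mean, with baseline fluorescence within five deviations of library mean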;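 also: RGS4 expression induced by doxycycline in cells with stable M3 receptor; B-score is computed from the integrated fluorescence ratio over baseline after carbachol; higher B-score means a larger calcium signal and so more RGS4 inhibition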
Target sequence (P49798 whole entry, looked up): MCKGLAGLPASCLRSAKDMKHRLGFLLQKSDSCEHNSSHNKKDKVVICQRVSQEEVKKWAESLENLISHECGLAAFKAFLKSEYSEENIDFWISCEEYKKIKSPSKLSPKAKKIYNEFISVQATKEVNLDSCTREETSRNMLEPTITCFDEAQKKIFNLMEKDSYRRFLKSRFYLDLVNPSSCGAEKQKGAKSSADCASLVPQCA
MrgX1 antag = antagonists of human MrgX1 receptor, primary screen, HEK293 cells, Fluo-4 calcium flux. BAM8-22 antagonism; stronger effect = lower value. B-score at 10 µM. 310,000 tested, 1.3% active. Mas-related G-protein coupled receptor member X1 (Homo sapiens), Q96LB2. AID 588676, 2011;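 active = calcium-response B-score plate-corrected more than 3 library SD below zero, starting fluorescence within 5 deviations, no agonist response on first addition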;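 also: peak minus trough fluorescence over baseline after final BAM8-22 challenge near maximal dose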
Target sequence (Q96LB2 whole entry, looked up): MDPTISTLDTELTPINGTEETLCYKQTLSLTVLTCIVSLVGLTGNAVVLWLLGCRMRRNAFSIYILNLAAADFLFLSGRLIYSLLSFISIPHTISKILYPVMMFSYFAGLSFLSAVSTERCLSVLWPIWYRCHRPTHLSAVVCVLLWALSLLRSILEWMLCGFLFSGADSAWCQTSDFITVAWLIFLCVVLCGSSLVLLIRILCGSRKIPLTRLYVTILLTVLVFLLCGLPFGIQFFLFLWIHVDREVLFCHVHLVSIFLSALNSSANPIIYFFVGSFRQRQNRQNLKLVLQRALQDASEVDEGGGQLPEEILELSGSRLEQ
MrgX1 agonist = agonists of human MrgX1 receptor, primary screen, HEK293 cells, Fluo-4 calcium flux; Mas-related G-protein coupled receptor member X1 (Homo sapiens), Q96LB2; Fluo-4 calcium fluorescence, agonist mode; stronger effect = higher value; B-score at 10 µM; 310,000 tested, 0.44% active;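 active = calcium response B-score plate-corrected fluorescence ratio at least 3 library SD, with starting fluorescence B-score inside 5 SD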
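Assay system: MrgX1-expressing HEK293 cells / Amount: fifteen thousand cells per well / Doses: test compound in the initial addition of three / Timing: cells plated overnight, dye loaded 0.5 h 37 °C, 0.5 h room temperature / Technique: kinetic calcium dye fluorescence, Fluo-4 NW / Control set: positive and negative controls per plate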
RGS4 act = RGS4 potentiators or activators, primary screen, cell-based, HEK293 M3R inducible RGS4, calcium flux; carbachol calcium flux Fluo4; stronger effect = lower value; B-score at 10 µM; 310,000 tested, 0.92% active; AID 463111, 2010;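 active = B-score of the integrated calcium signal more than 4 SD below the library mean, with starting fluorescence not abnormally high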;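 also: negative B-score means reduced calcium response which marks RGS4 activation or potentiation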
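Test system: HEK293 cells with stable M3R and inducible RGS4; also added: carbachol at ECmax as muscarinic agonist stimulus; schedule: dye loading 30 min 37 °C, buffer rest 30 min RT; technique: kinetic calcium fluorescence imaging with Fluo4-AM dye, 2 µM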
MrgX1 allo act = positive allosteric modulators of MrgX1, primary screen, HEK293 cells, Fluo-4 calcium flux | AID 588675, 2011 | 310,000 tested, 0.63% active | Mas-related G-protein coupled receptor member X1 (Homo sapiens), Q96LB2 | FDSS; stronger effect = higher value | B-score at 10 µM;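 active = plate-corrected calcium response at least 3 library SD above typical, normal starting fluorescence, not activating the receptor alone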;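 also: compound read alongside a low EC10 to EC30 dose of BAM8-22 agonist; peak minus trough fluorescence over baseline measured at the second addition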
RGS4 act valid = reduced carbachol calcium response, RGS4-induced M3R cells, confirmation, RGS4 activator project, cell-based, HEK293 M3R/RGS4 inducible, calcium flux, duplicate. AID 602282, 2012. carbachol calcium flux Fluo4. inhibition, % at 10 µM. 1,100 tested, 89% active. shares compounds with RGS4 act;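 active = inhibition above 3 SD of the buffer control wells, cut at about 41% in these data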;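 also: signal is the integrated peak-minus-minimum Fluo4 fluorescence over baseline ratio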
M3R Ca counter = counter-screen for RGS4 activators: effect in non-induced cells. HEK293 M3R non-induced RGS4, Fluo4 calcium flux; after carbachol challenge at its EC90. inhibition, % at 10 µM. shares compounds with RGS4 act. 1,100 tested, 82% active. AID 602283;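 active = inhibition exceeding 3 SD of buffer-only control wells, cut at about 26% in these data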;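 also: percent drop in integrated peak-minus-baseline over baseline Fluo4 ratio after carbachol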
Numbers without * were called inactive; i = inactive; x = no result given. Sampled rows, rich in hits. Any-hit rate of the full collection: about 3.5%.

SMILES	RGS4 inh	MrgX1 antag	MrgX1 agonist	RGS4 act	MrgX1 allo act	RGS4 act valid	M3R Ca counter
COC(=O)c1c(NC(=O)CSc2nnc(-c3ccco3)n2C)sc(C)c1C	i	i	i	i	i	x	x
CC(C)(O)C#Cc1ccc(CN2CCN(C3CCCCC3)C(CCO)C2)s1 (stereo not drawn)	i	i	i	-7.8*	i	64*	26*
O=C(Nc1ccc(S(=O)(=O)NC2=NCCCCC2)cc1)c1ccc(C(F)(F)F)cc1	i	i	i	i	i	x	x
CCOC(=O)C1CCN(C(=O)c2cc(S(=O)(=O)N3CCc4ccccc43)ccc2OC)CC1	i	i	i	i	i	x	x
COC(=O)c1cccc(Nc2nc(-c3cccnc3)nc3ccccc23)c1	i	i	i	-8.4*	i	42*	0
COc1ccc(CCNC(=O)C(=O)NCC2OCCCN2S(=O)(=O)c2cc(C)ccc2C)cc1 (stereo not drawn)	i	i	i	i	i	x	x
O=C(/C=C/c1ccco1)NC(=S)Nc1nc(-c2ccc(Cl)cc2)cs1	i	i	i	i	i	x	x
CCOC(=O)c1ccc(NC(=S)N2CCSC2c2ccc(Br)cc2)cc1 (stereo not drawn)	i	i	i	-8.1*	i	92*	91*
COc1cc(-c2cc(-c3ccc(N)cc3)[nH]c(=O)c2C#N)cc(OC)c1OC	i	i	i	-8*	i	0	0
COc1cc(C(=O)COC(=O)C2CCN(c3ccc(C(F)(F)F)cn3)CC2)ccc1OC(F)F	i	i	i	-8.7*	i	76*	84*
O=C(CSc1nc(=O)n(CCCN2CCOCC2)c2c1CCCC2)Nc1ccc(Cl)cc1	i	i	i	i	i	x	x
COCCOC(=O)c1c(C)oc2ccc(OC(=O)c3ccc4c(c3)OCO4)cc12	i	i	i	-8.4*	i	90*	59*
O=C(Nc1cccnc1)c1cc(-c2ccc(Br)cc2)nc2ccccc12	i	i	i	-13*	i	92*	76*
CCOc1ccc(S(=O)(=O)NC(C)(C)C)cc1-c1nc2c(C(C)(C)C)nn(C)c2c(=O)[nH]1	i	i	i	-10*	i	76*	46*
CC(C)OCCCN(C)C1CCN(S(=O)(=O)c2ccc(-c3cc(C(F)(F)F)no3)s2)CC1	i	i	i	-7.7*	i	49*	84*
CCCn1c2c(c(O)c(C(=O)Nc3nccs3)c1=O)CCCC2	i	i	i	i	i	x	x
CCCCCOc1ccc(N2C(=O)CC(N(O)c3ccccc3)C2=O)cc1 (stereo not drawn)	i	i	i	i	i	x	x
CCN(CC)C(=O)Cn1cnc2sc(C)c(S(=O)(=O)N3CCC(C)CC3)c2c1=O	i	i	i	i	i	x	x
c1ccc(CNc2nc(-c3cccnc3)nc3ccccc23)cc1	i	i	i	-8.4*	i	84*	37*
CCN1CCN(C(=O)c2ccc3nc(-c4ccccc4)c(-c4ccccc4)nc3c2)CC1	i	i	i	-9.4*	i	73*	84*
CC(=O)Nc1cccc(NC(=O)c2cc(-c3cccnc3)nc3ccc(Cl)cc23)c1	i	i	i	-8.6*	i	46*	0
CCC(C)[C@H]1CN=C(N)N1CCc1cccc2ccccc12 (stereo partly drawn)	i	i	i	i	i	x	x
CCOc1cc(C(=O)NC(C)CCc2ccccc2)cc(OCC)c1OCC (stereo not drawn)	i	i	i	i	i	x	x
COc1ccc(-c2csc3ncnc(N4CCN(c5ccccc5O)CC4)c23)cc1	i	i	i	-9.3*	i	0	0
COc1ccc(OC)c(-c2csc(NC(=O)c3ccc(F)cc3)n2)c1	i	i	i	-8.3*	i	82*	52*
SMILES	RGS4 inh	MrgX1 antag	MrgX1 agonist	RGS4 act	MrgX1 allo act	RGS4 act valid	M3R Ca counter
Cc1nc2ccccn2c1-c1csc(Nc2cccc(O)c2)n1	i	x	x	-8.4*	x	57*	0
COc1ccc(/C(O)=C/C(=O)C(=O)NNC(=O)c2ccccc2)cc1	i	i	i	i	i	x	x
CN(C)CCC1Sc2ccccc2Oc2ccccc21 (stereo not drawn)	i	i	i	-7.6*	i	74*	84*
NCCC(=O)N1c2ccccc2Sc2ccccc21	i	i	i	i	i	x	x
Cc1c(C(=O)N(C)c2ccc(Cl)cc2)cnn1-c1ccccc1	i	i	i	i	i	x	x
COc1ccc(-c2csc3ncnc(N4CCN(c5ccccc5)CC4)c23)cc1	i	i	i	-8.3*	i	88*	84*
O=C(CNC1CCCC1)Nc1ccc(N2CCCCCC2)cc1	i	i	i	-8*	i	84*	36*
CC(C)NC(=O)c1cnc(N2CCN(c3ccccn3)CC2)c2ccccc12	i	i	i	i	i	x	x
COc1ccc(-c2oc3ncnc(NCCN4CCOCC4)c3c2-c2ccc(OC)cc2)cc1	i	i	i	-9.8*	i	88*	70*
CCOc1ccc(NC(=O)CCN2CCN(S(=O)(=O)c3ccc(F)cc3)CC2)cc1	i	i	i	i	i	x	x
COc1cccc(-c2ccc(NC(=O)C3CCCN(Cc4cnn(C(C)C)c4)C3)cc2)c1 (stereo not drawn)	i	i	i	-11*	i	92*	79*
CC(/C=N/NC(=O)Cc1cccs1)=C\c1ccccc1	i	i	i	i	i	x	x
Cc1csc(NC(=O)c2sc3nc(-c4cccs4)ccc3c2N)n1	i	i	93*	-8.9*	i	88*	83*
CN1CCC(Oc2ccc(Sc3ccccc3)cc2)CC1	i	i	i	-8.2*	i	86*	41*
CCN(CC)CCNC(=O)c1ccc(NC(=O)Cc2ccccc2F)cc1	i	i	i	i	i	x	x
CC(C)c1ccc(NC(=O)CCNS(=O)(=O)c2cccc3nsnc23)cc1	i	i	i	-8*	i	0	0
O=C1/C(=C/c2cccs2)CCC/C1=C\c1cccs1	i	i	i	i	i	x	x
